In brackets after ≈: the same amount, converted by molar mass. Activity calls are given as the source filed them. The rule behind the calls is not given here.
Assays:
[1] = tested on: HuCC-A1; experiment: Cytotoxic activity against human HuCCa1 cells by MTT assay; assay type: functional, cell-based
How it was run: (§1)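 Adherent cancer cell lines, viability read by MTT assay. Doxorubicin served as reference drug for A549, HepG2 and HuCCA-1, and etoposide also for HepG2. IC50 determined.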

[2] = tested on: Bacillus cereus; experiment: Antibacterial activity against Bacillus cereus after 20 hrs by broth microdilution method; assay type: functional
How it was run: (§2)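 Compounds dissolved in DMSO and two-fold serially diluted in 96-well plates, with final DMSO ≤0.5% (v/v). Inocula prepared in normal saline and adjusted to 0.5 McFarland turbidity. Plates incubated at 36 °C for 20 h, then absorbance read at 600 nm. MIC taken as the lowest concentration inhibiting growth.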

[3] = tested on: Pseudomonas aeruginosa; experiment: Antibacterial activity against Pseudomonas aeruginosa after 20 hrs by broth microdilution method; assay type: functional; how it was run: as §2
[4] = tested on: Staphylococcus aureus; experiment: Antibacterial activity against Staphylococcus aureus after 20 hrs by broth microdilution method; assay type: functional; how it was run: as §2
[5] = tested on: Enterococcus faecalis; experiment: Antibacterial activity against Enterococcus faecalis after 20 hrs by broth microdilution method; assay type: functional; how it was run: as §2
[6] = tested on: Escherichia coli; experiment: Antibacterial activity against Escherichia coli after 20 hrs by broth microdilution method; assay type: functional; how it was run: as §2
[7] = tested on: Shigella flexneri; experiment: Antibacterial activity against Shigella flexneri after 20 hrs by broth microdilution method; assay type: functional; how it was run: as §2
[8] = tested on: HepG2; experiment: Cytotoxic activity against human HepG2 cells by MTT assay; assay type: functional, cell-based; how it was run: as §1
[9] = tested on: Staphylococcus epidermidis; experiment: Antibacterial activity against Staphylococcus epidermidis after 20 hrs by broth microdilution method; assay type: functional; how it was run: as §2
[10] = tested on: MOLT-3; experiment: Cytotoxic activity against human MOLT3 cells by XTT assay; assay type: functional, cell-based
How it was run: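 Non-adherent MOLT-3 leukemia cells, viability read by XTT assay. Etoposide served as reference drug. IC50 determined.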

[11] = tested on: Salmonella typhimurium; experiment: Antibacterial activity against Salmonella typhimurium after 20 hrs by broth microdilution method; assay type: functional; details: Salmonella enterica subsp. enterica serovar Typhimurium; how it was run: as §2

Row | MIC [2] [µg/mL] | MIC [4] [µg/mL] | MIC [9] [µg/mL] | SMILES | IC50 [1] [µg/mL] | Activity [2] | Activity [3] | Activity [4] | Activity [5] | Activity [6] | Activity [7] | Activity [8] | Activity [1] | Activity [9] | Activity [10] | Activity [11] | IC50 [8] [µg/mL] | IC50 [10] [µg/mL]
1 | – | – | – | COc1cccc2c1C(=O)c1c(O)c3c(c(O)c1C2=O)C[C@@](O)(C(=O)CO)C[C@@H]3O[C@H]1C[C@H](N)[C@H](O)[C@H](C)O1 [DOXORUBICIN] | 0.33 (≈ 0.607 µM) | – | – | – | – | – | – | – | – | – | – | – | – | –
2 | – | – | – | CC1=CC2=C(C[C@H](C)C3=CC(=O)CC(C)O3)C(=O)[C@](C)(O)[C@@H](O)C2=CO1 (stereo partly drawn) | – | inactive | inactive | inactive | inactive | inactive | inactive | inactive | inactive | inactive | inactive | inactive | – | –
3 | 100 (≈ 191 µM) | 100 (≈ 191 µM) | 100 (≈ 191 µM) | CO[C@@H](/C=C/C=C(\C)[C@H](O)[C@H](C)C(=O)O[C@H]1C[C@H](C)C[C@@H]2C=C[C@H](C)[C@](C)(C(=O)[C@H](O)CO)[C@@H]12)[C@@H](C)O | – | – | inactive | – | inactive | inactive | inactive | inactive | inactive | – | inactive | inactive | – | –
4 | – | – | – | CC1=CC2=C(CC(C)C(=O)C[C@H](C)O)C(=O)[C@](C)(O)[C@@H](O)C2=CO1 (stereo partly drawn) | – | inactive | inactive | inactive | inactive | inactive | inactive | inactive | inactive | inactive | inactive | inactive | – | –
5 | – | – | – | C/C(=C\C=C\[C@H](O)[C@@H](C)O)[C@H](O)[C@H](C)C(=O)O[C@H]1C[C@H](CO)C[C@@H]2C=C[C@H](C)[C@](C)(C(=O)CCO)[C@@H]12 | – | inactive | inactive | inactive | inactive | inactive | inactive | inactive | inactive | inactive | inactive | inactive | – | –
6 | – | – | – | C/C(=C\C=C\[C@H](O)[C@H](C)O)[C@H](O)[C@H](C)C(=O)O[C@H]1C[C@H](C)C[C@@H]2C=C[C@H](C)[C@](C)(C(=O)[C@H](O)CO)[C@@H]12 | – | inactive | inactive | inactive | inactive | inactive | inactive | inactive | inactive | inactive | inactive | inactive | – | –
7 | – | – | – | C[C@H]1C=C[C@H]2C[C@@H](CO)C[C@H](O)[C@@H]2[C@@]1(C)C(=O)[C@H](O)CO | – | inactive | inactive | inactive | inactive | inactive | inactive | inactive | inactive | inactive | inactive | inactive | – | –
8 | – | – | – | CC1=CC2=C(C[C@@H](C)C3=CC(=O)CC(C)O3)C(=O)[C@](C)(O)[C@@H](O)C2=CO1 (stereo partly drawn) | – | inactive | inactive | inactive | inactive | inactive | inactive | inactive | inactive | inactive | inactive | inactive | – | –
9 | – | – | – | CO[C@@H](/C=C/C=C(\C)[C@H](O)[C@H](C)C(=O)O[C@H]1C[C@H](C)C[C@@H]2C=C[C@H](C)[C@](C)(C(=O)[C@H](O)CO)[C@@H]12)[C@H](C)O | – | inactive | inactive | inactive | inactive | inactive | inactive | inactive | inactive | inactive | inactive | inactive | – | –
10 | 0.78 (≈ 2.41 µM) | 0.78 (≈ 2.41 µM) | 0.78 (≈ 2.41 µM) | O=C(N[C@H](CO)[C@H](O)c1ccc([N+](=O)[O-])cc1)C(Cl)Cl [CHLORAMPHENICOL] | – | – | – | – | – | – | – | – | – | – | – | – | – | –
11 | – | – | – | COc1cc([C@@H]2c3cc4c(cc3[C@@H](O[C@@H]3O[C@@H]5CO[C@@H](C)O[C@H]5[C@H](O)[C@H]3O)[C@H]3COC(=O)[C@H]23)OCO4)cc(OC)c1O [ETOPOSIDE] | – | – | – | – | – | – | – | – | – | – | – | – | 24.3 (≈ 41.3 µM) | 0.04 (≈ 0.068 µM)
12 | 6.25 (≈ 14.1 µM) | 0.78 (≈ 1.76 µM) | 1.56 (≈ 3.51 µM) | CN(C)[C@@H]1C(O)=C(C(N)=O)C(=O)[C@@]2(O)C(O)=C3C(=O)c4c(O)cccc4[C@@](C)(O)[C@H]3C[C@@H]12 [TETRACYCLINE] | – | – | – | – | – | – | – | – | – | – | – | – | – | –
13 | – | – | – | C[C@H]1C=C[C@H]2C[C@@](O)(CO)CC[C@@H]2[C@@]1(C)C(=O)CCO | – | inactive | inactive | inactive | inactive | inactive | inactive | inactive | inactive | inactive | inactive | inactive | – | –

From ChEMBL document CHEMBL4020704, “Metabolite diversification by cultivation of the endophytic fungus Dothideomycete sp. in halogen containing media: Cultivation of terrestrial fungus in seawater” (Bioorg Med Chem, 2017)
